Test results from ChEMBL document CHEMBL4715911, “Quest for a potent antimalarial drug lead: Synthesis and evaluation of 6,7-dimethoxyquinazoline-2,4-diamines” (Bioorg Med Chem, 2021).

Key:
[1] = Selectivity index, ratio of IC50 for cytotoxicity against rat L6 cells to IC50 for antimalarial activity against Plasmodium falciparum NF54; assay type: toxicity, cell-based; details: read-out: Ratio IC50
Summary of the method: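 SI calculated as L6 cytotoxicity IC50 divided by P. falciparum NF54 IC50, both measured in parallel in vitro assays.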

Plasmodium falciparum = test: Antimalarial activity against Plasmodium falciparum NF54 assessed as inhibition of parasite growth incubated for 48 hrs by [3H]hypoxanthine incorporation assay based liquid scintillation counting method; assay type: functional, organism-based
Summary of the method: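 ³H-hypoxanthine incorporation against erythrocytic P. falciparum NF54 (drug-sensitive). Culture in hypoxanthine-free RPMI 1640 with HEPES, NaHCO3, neomycin and Albumax, on human A+ red cells at 2.5% hematocrit, 0.3% parasitemia. Eleven 3-fold dilutions spanning 100 to 0.002 µg/mL. 37 °C in 4% CO2/3% O2/93% N2. Label (0.5 µCi) added after 48 h, then a further 24 h. Scintillation counting. IC50 from 4-parameter logistic fit, average of two independent determinations.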

L6 = test: Cytotoxicity against rat L6 cells assessed as reduction in cell viability incubated for 70 hrs by resazurin dye based fluorescence assay; details: L6, 70 h
Summary of the method: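 L6 rat skeletal myoblasts seeded at 4000 cells/well in RPMI 1640 with 1% L-glutamine and 10% FBS. Eleven 3-fold drug dilutions (100 to 0.002 µg/mL) added 24 h after seeding, then 70 h incubation. Resazurin added for 2 h. Fluorescence read at ex 536/em 588 nm. IC50 from 4-parameter logistic fit, average of two independent determinations.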

Plasmodium berghei [2] = test: Antimalarial activity against Plasmodium berghei NK65 infected in ICR mouse assessed as reduction in parasitemia at 54.7 mg/kg, po qd for 4 days by Diff-Quik staining based microscopic method (reference value: 0%); assay type: functional; details: 96 h, time 4 day
Plasmodium berghei [3] = test: Antimalarial activity against Plasmodium berghei NK65 infected in ICR mouse assessed as mean survival days at 54.7 mg/kg, po for 4 days (reference value: 6.2 day); assay type: functional; details: time 4 day
Plasmodium berghei [4] = test: Antimalarial activity against Plasmodium berghei NK65 infected in ICR mouse assessed as reduction in parasitemia at 58.4 mg/kg, po qd for 4 days by Diff-Quik staining based microscopic method (reference value: 0%); assay type: functional; details: 96 h, time 4 day
Plasmodium berghei [5] = test: Antimalarial activity against Plasmodium berghei NK65 infected in ICR mouse assessed as animal mean survival days at 58.4 mg/kg, po qd for 4 days (reference value: 6.2 day); assay type: functional; details: time 4 day
Plasmodium berghei [6] = test: Antimalarial activity against Plasmodium berghei NK65 infected in ICR mouse assessed as reduction in parasitemia at 58.2 mg/kg, po qd for 4 days by Diff-Quik staining based microscopic method (reference value: 0%); assay type: functional; details: 96 h, time 4 day
Plasmodium berghei [7] = test: Antimalarial activity against Plasmodium berghei NK65 infected in ICR mouse assessed as parasitemia at 58.2 mg/kg, po qd for 4 days by Diff-Quik staining based microscopic method (reference value: 28.4 +/- 10.2%); assay type: functional; details: time 4 day
Plasmodium berghei [8] = test: Antimalarial activity against Plasmodium berghei NK65 infected in ICR mouse assessed as animal mean survival days at 116.4 mg/kg, po qd for 4 days (reference value: 6.2 +/- 0.5 day); assay type: functional; details: time 4 day
Plasmodium berghei [9] = test: Antimalarial activity against Plasmodium berghei NK65 infected in ICR mouse assessed as parasitemia at 116.4 mg/kg, po qd for 4 days by Diff-Quik staining based microscopic method (reference value: 28.4 +/- 10.2%); assay type: functional; details: time 4 day
Plasmodium berghei [10] = test: Antimalarial activity against Plasmodium berghei NK65 infected in ICR mouse assessed as animal mean survival days at 58.2 mg/kg, po qd for 4 days (reference value: 6.2 +/-0.5 day); assay type: functional; details: time 4 day
Plasmodium berghei [11] = test: Antimalarial activity against Plasmodium berghei NK65 infected in ICR mouse assessed as reduction in parasitemia at 116.4 mg/kg, po qd for 4 days by Diff-Quik staining based microscopic method (reference value: 0%); assay type: functional; details: 96 h, time 4 day
Plasmodium berghei [12] = test: Antimalarial activity against Plasmodium berghei NK65 infected in ICR mouse assessed as reduction in parasitemia at 66.3 mg/kg, po qd for 4 days by Diff-Quik staining based microscopic method (reference value: 0%); assay type: functional; details: 96 h, time 4 day
Plasmodium berghei [13] = test: Antimalarial activity against Plasmodium berghei NK65 infected in ICR mouse assessed as animal mean survival days at 66.3 mg/kg, po qd for 4 days (reference value: 6.2 day); assay type: functional; details: time 4 day
Plasmodium berghei [14] = test: Antimalarial activity against Plasmodium berghei NK65 infected in ICR mouse assessed as reduction in parasitemia at 50 mg/kg, po qd for 4 days by Diff-Quik staining based microscopic method (reference value: 0%); assay type: functional; details: 96 h, time 4 day
Plasmodium berghei [15] = test: Antimalarial activity against Plasmodium berghei NK65 infected in ICR mouse assessed as animal mean survival days at 50 mg/kg, po qd for 4 days (reference value: 6.2 +/- 0.5 day); assay type: functional; details: time 4 day
Plasmodium berghei [16] = test: Antimalarial activity against Plasmodium berghei NK65 infected in ICR mouse assessed as parasitemia at 50 mg/kg, po qd for 4 days by Diff-Quik staining based microscopic method (reference value: 28.4 +/- 10.2%); assay type: functional; details: time 4 day

Compound | selectivity ratio [1] | IC50 (Plasmodium falciparum) [µM] | IC50 (L6) [µM] | also measured
CCCCNc1nc(NCc2ccncc2)nc2cc(OC)c(OC)cc12 | 1360 | 0.00816 | 11 | 
COc1cc2nc(Nc3ccncc3)nc(Nc3ccccc3C)c2cc1OC | 4350 | 0.049 | 213 | 
COc1cc2nc(N3CCCC3)nc(N)c2cc1OC | 17 | 1.66 | 28.2 | 
COc1cc2nc(Nc3ccncc3)nc(Nc3ccccc3C)c2cc1OC.Cl |  |  |  | inhibition in vivo at 54.7 mg/kg (Plasmodium berghei [2]): 60.8%; MSD (Plasmodium berghei [3]): 7.3 days
CCCCCCCCNc1nc(Nc2ccncc2)nc2cc(OC)c(OC)cc12.Cl |  |  |  | inhibition in vivo at 58.4 mg/kg (Plasmodium berghei [4]): 54.8%; MSD (Plasmodium berghei [5]): 7.3 days
CCCCNc1ncnc2cc(OC)c(OC)cc12 | 15.6 | 4.71 | 73.6 | 
CCCCNc1nc(NCC)c2cc(OC)c(OC)cc2n1 | 230 | 0.023 | 5.29 | 
CCCCNc1nc(N2CCCC2)nc2cc(OC)c(OC)cc12.Cl |  |  |  | inhibition in vivo at 58.2 mg/kg (Plasmodium berghei [6]): 95.5%; Activity (Plasmodium berghei [7]): 1.5%; MSD (Plasmodium berghei [8]): 11.6 days; Activity (Plasmodium berghei [9]): 0%; MSD (Plasmodium berghei [10]): 17.5 days; inhibition in vivo at 116.4 mg/kg (Plasmodium berghei [11]): > 99%
CCCCNc1nc(NC(C)C)c2cc(OC)c(OC)cc2n1 | 1690 | 0.00314 | 5.31 | 
COc1cc2nc(Nc3ccncc3)nc(NCc3ccncc3)c2cc1OC.Cl.Cl |  |  |  | inhibition in vivo at 66.3 mg/kg (Plasmodium berghei [12]): 29.4%; MSD (Plasmodium berghei [13]): 7.7 days
COc1cc2nc(N3CCC(C(N)=O)CC3)nc(NCc3ccccc3)c2cc1OC | 27.7 | 0.18 | 4.98 | 
CCCCNc1nc(N2CCCC2)nc2cc(OC)c(OC)cc12 |  | 0.0018 | 61.8 | inhibition in vivo at 50 mg/kg (Plasmodium berghei [14]): 60%; MSD (Plasmodium berghei [15]): 6.6 days; Activity (Plasmodium berghei [16]): 10.8%
